Data from ChEMBL document CHEMBL4184113, “Synthesis and PGE2 inhibitory activity of novel diarylheptanoids” (Bioorg Med Chem Lett, 2018).
Activity calls are given as the source filed them. No cut-off for these calls is given here.

Assays:
[1] = target: T1, Prostaglandin E synthase (Mus musculus) (UniProt Q9JM51); assay: Inhibition of mPGES1 in mouse 3T3L1 cells assessed as reduction in PGE2 production at 1 to 10 ng/ml after 1 hr by ELISA; format: cell-based
T1 sequence (whole entry): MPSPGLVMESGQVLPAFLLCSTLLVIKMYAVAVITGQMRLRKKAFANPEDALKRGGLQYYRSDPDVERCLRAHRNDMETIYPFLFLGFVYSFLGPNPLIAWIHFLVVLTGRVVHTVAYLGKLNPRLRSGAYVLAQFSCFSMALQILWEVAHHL
In short: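 3T3 cells were treated with compound at 1 and 10 ng/ml. Culture media were collected and secreted PGE2 was measured by ELISA.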

Homo sapiens = organism: Homo sapiens; assay: Inhibition of TNFalpha-induced NFkappaB activation (unknown origin) expressed in mouse 3T3L1 cells at 10 ng/µl by luciferase reporter gene assay
[2] = target: T1, Prostaglandin E synthase (Mus musculus); assay: (§1) Inhibition of mPGES1 in mouse 3T3L1 cells assessed as reduction in PGE2 production after 1 hr by ELISA; format: cell-based
In short: (§2)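 3T3 cells were treated at four doses and secreted PGE2 was measured by ELISA. IC50 was obtained by four-parameter logistic fit.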

Prostaglandin E synthase = target: T2, Prostaglandin E synthase (Mus musculus, UniProt Q9JM51); assay: as §1; format: cell-based; in short: as §2
T2 sequence (Q9JM51 whole entry): T1 sequence (whole entry)

3T3-L1 = assay: Cytotoxicity against mouse 3T3L1 cells assessed as reduction in cell viability at 10 ng/ml after 6 hrs by alamar blue assay; format: cell-based; details: 3t3-l1, 6 h
[3] = target: T1, Prostaglandin E synthase (Mus musculus); assay: Inhibition of mPGES1 in mouse 3T3L1 cells assessed as reduction in PGE2 production at 10 ng/ml after 1 hr by ELISA relative to control; values are per cent of control

SMILES	inhibition [2]	IC50 (Prostaglandin E synthase) [µM]	inhibition (Homo sapiens)	Activity (3T3-L1)	also measured
COc1ccc(C/C=C/CCCCc2ccccc2O)cc1	–	–	inactive	–	inhibition [1]: Active
COc1ccc(C/C=C/CCCCc2ccc(O)cc2)cc1	–	–	–	–	inhibition [1]: inactive
COc1ccc(CCCCc2ccc(OC)cc2)cc1	Dose-dependent effect	–	inactive	–	–
COc1ccc(C/C=C/CCCCc2ccccc2O)cc1OC	–	–	inactive	–	–
COc1ccc(CCCCCCCc2ccccc2O)cc1	–	–	–	–	inhibition [1]: inactive
COc1cc(/C=C/C(=O)CC(=O)/C=C/c2ccc(O)c(OC)c2)ccc1O	–	–	Active	–	–
COc1ccc(CCCCCCCc2ccc(O)cc2)cc1	–	–	inactive	–	–
COc1ccc(CCCCCCCc2ccc(O)cc2)cc1OC	Dose-dependent effect	29	–	Non-Toxic	residual activity [3]: 33%

More lines, main results first:

inhibition [2]	IC50 (Prostaglandin E synthase) [µM]	SMILES	inhibition (Homo sapiens)	Activity (3T3-L1)	also measured
Dose-dependent effect	1.7	COc1ccc(C/C=C/CCCCc2ccc(O)cc2)cc1OC	–	Non-Toxic	–
Dose-dependent effect	17	COc1ccc(CCCCCCCc2ccccc2O)cc1OC	inactive	Non-Toxic	–
Dose-dependent effect	12	COc1ccc(C/C=C/Cc2ccc(OC)cc2)cc1	–	Non-Toxic	–
